Experimental findings from ChEMBL document CHEMBL3244054, “Kojic amine--a novel gamma-aminobutyric acid analogue” (J Med Chem, 1979) are described below.

Activity calls are given as the source filed them. No cut-off for these calls is given here.

For series [1], the system named is Felis catus. Put plainly: Skeletal muscle relaxant activity in po dosed chronic spinal mongrel cat assessed as reduction of flexor spasm administered every 15 mins interval. Type of series: functional. The essentials: (§1)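 Test agent dissolved in normal saline and given to chronic spinal animals intravenously or by oral gavage as cumulative doses at 15-min intervals. The flexor reflex response was compared against predrug control responses. ED70 is the cumulative dose that reduced the flexor reflex by 70% or more.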

Series [2] concerns Rattus norvegicus. Put plainly: Skeletal muscle relaxant activity in iv dosed chronic spinal Sprague-Dawley rat assessed as reduction of flexor spasm administered every 15 mins interval. The class given is functional. As to conditions: 0.25 h. The essentials: as §1
Series [3] relates to Felis catus. Put plainly: Skeletal muscle relaxant activity in iv dosed chronic spinal mongrel cat assessed as reduction of flexor spasm administered every 15 mins interval. The class given is functional. As to conditions: 0.25 h. In a few lines:
as §1

Series [4] in a line: Dissociation constant, pKa of the compound. The class given is physicochemical.
Series [5] deals with Felis catus. Put plainly: Skeletal muscle relaxant activity in chronic spinal mongrel cat assessed as reduction of flexor spasm up to 16 mg/kg, iv administered every 15 mins interval. Type of series: functional, organism-based. Set-up: dose 16 mg/kg. The essentials: as §1
The subject of series [6] is Rattus norvegicus. Put plainly: Toxicity in iv dosed chronic spinal Sprague-Dawley rat assessed as lethality at cumulative dose of 16 mg/kg, iv. The class given is organism-based. Further details: dose 16 mg/kg, route intravenous. As to conditions: in vivo.
For series [7], the system named is Mus musculus. Put plainly: Toxicity in Swiss mouse at 8 mg/kg, po. Further details: dose 8 mg/kg, route oral. Conditions: in vivo. Type of series: organism-based.
For series [8], the system named is Mus musculus. Put plainly: Anticonvulsant activity in po dosed Swiss mouse assessed as reduction of 3-mercaptopropionic acid-induced tonic extensor-seizures within 3 to 7 mins. Type of series: functional. The essentials: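 Robidoux Swiss male mice, 18–22 g. Test substances in saline given orally 30 min before ip 3-mercaptopropionic acid at 25 mg/kg, which induces tonic-extensor seizures within 3–7 min in 90–100% of mice. ED50 is the dose preventing tonic-extensor seizures in 50% of animals, by regression analysis over at least three doses with ten mice per dose level.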

Series [9] has as its system Mus musculus. Put plainly: Toxicity in Swiss mouse at 128 mg/kg, po. The class given is organism-based. Further details: dose 128 mg/kg, route oral. Conditions: in vivo.
The subject of series [10] is Felis catus. Put plainly: Skeletal muscle relaxant activity in chronic spinal mongrel cat assessed as reduction of flexor spasm up to 7.5 mg/kg, iv administered every 15 mins interval. Type of series: functional, organism-based. Further details: dose 7.5 mg/kg. In a few lines:
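Chronic spinal cat preparation. Test substances in normal saline were given iv in cumulative doses at 15-min intervals, and the flexor reflex response was recorded against predrug control responses. ED70 is the cumulative dose reducing the flexor reflex response by 70% or more.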

Turning to `NCCCC(=O)NCc1cc(=O)c(O)co1`, in series [1], the ED70 entry is “inactive”. With `CC(N)C(=O)NCc1cc(=O)c(O)co1` (stereo not given), the ED70 was 8 mg/kg in series [2] and 12 mg/kg in [3].

`NCCCC(=O)O` [GAMMA-AMINOBUTYRIC ACID] displayed a pKa in series [4] of 4.04. With `NCC(=O)NCc1cc(=O)c(O)co1`, the ED70 in [2] is 8 mg/kg; in [3] it was 12 mg/kg. As to `NCCCc1cc(=O)c(O)co1`, in series [5], the outcome was inactive. Regarding `NCCC(=O)NCc1cc(=O)c(O)co1`, the ED70 result in series [1] is “inactive”.

For the molecule `CN(C)Cc1cc(=O)c(O)co1`, the ED70 entry in series [1] was “inactive”. Same read-out and setting: with `NCc1cc(=O)c(O)c[nH]1` the entry was “inactive”. With `NCc1cc(=O)[nH]o1` [MUSCIMOL], the Activity entry in series [6] and in series [7] was “Toxic” throughout. The same molecule came in with a pKa in series [4] of 4.78. As to `CC(=O)NCc1cc(=O)c(O)co1`, the ED70 result in [1] is “inactive”.

As for `O=c1cc(CNCc2ccccc2)occ1O`, the ED70 result in [1] was “inactive”.

Regarding `CC(N)c1cc(=O)c(O)co1` (stereo not given), the ED70 entry in series [1] was “inactive”.

Consider `NCc1cc(=O)c(O)co1`, for which, in series [8], the ED50 came out at 15 mg/kg. For the same molecule, the ED70 was found to be 8 mg/kg in series [2], 2.2 mg/kg in series [3] and 4 mg/kg in [1] (0.25 h). In [9], the Activity entry is reported as “Non-toxic”. The pKa in series [4] stood at 6.6. Take `O=c1cc(CO)occ1O` [KOJIC ACID]: the pKa in series [4] was determined as 7.95. As to `CNCc1cc(=O)c(O)co1`, the ED70 result in [1] is “inactive”. The same measure, in the same setting: for `NCCc1cc(=O)c(O)co1` the value was “inactive”. On the same count and under the same terms, with `NC(Cl)c1cc(=O)c(O)co1` (stereo not given) the entry was “inactive”. Regarding `NCc1cc(O)no1` [MUSCIMOL], in [8], the ED50 was 1.34 mg/kg. Moreover, the ED70 in series [2] came to 16 mg/kg. The outcome in series [10] was inactive. Take `Cn1cc(O)c(=O)cc1CN`: the ED70 entry in series [1] was “inactive”.
